Data as given in ChEMBL document CHEMBL4610116, “Salicylanilide Analog Minimizes Relapse of Clostridioides difficile Infection in Mice” (J Med Chem, 2020).
Converted amounts (≈) assume the structure as drawn. The source made the active and inactive calls. The rule behind the calls is not given here.

Legend:
Clostridioides difficile [1] = assay: Antimicrobial activity against Clostridioides difficile CD10463 incubated for 20 to 24 hrs by broth microdilution method; assay type: functional
Summary of the method: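 Broth microdilution in pre-reduced BHIS using two-fold serial dilutions and ~5 × 10⁵ cfu/mL inoculum. Incubated 20–24 h at 37°C, anaerobic (8% H₂, 8% CO₂, 84% N₂). MIC read by the Lambert-Pearson method; duplicates.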

Clostridioides difficile [2] = assay: (§1) Suppression of relapse of Clostridioides difficile 630 infection in cefoperazone-treated C57BL/6J mouse model of recurrent Clostridioides difficile 630 infection assessed as reduction in body weight loss at 0.4 mg/ml, po for 5 days from day 4 to 9 after infection with spores and measured on day 3; assay type: functional, organism-based
Summary of the method: (§2)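 Cefoperazone 0.5 mg/ml in drinking water for 5 days, then 2-day washout, in 5-week-old male and female C57BL/6J mice. Oral gavage of 10⁵ C. difficile 630 spores on day 0. Vancomycin 0.4 mg/mL given in drinking water ad libitum on days 4–9. Body weight recorded daily and clinical signs watched for 14 days; n=6 per group.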

Clostridioides difficile [3] = assay: as §1, with “in microbial load (total vegetative cells plus spores)” for “in body weight loss”, “day 7” for “day 3”; assay type: functional, organism-based
Summary of the method: (§3)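 Strain 630 spore challenge (10⁵, gavage) of cefoperazone-treated mice; vancomycin 0.4 mg/mL in drinking water on days 4–9. Feces diluted 1:10 in PBS and settled anaerobically 30 min. Ten-fold dilutions plated on TCCFA, incubated anaerobically at 37°C for 24 h. Result is CFU/g feces of total vegetative cells plus spores from unheated samples. Mixed-effect model with Tukey post test.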

Clostridioides difficile [4] = assay: as §1, with “day 3 after drug cessation” for “day 3”; assay type: functional, organism-based; summary of the method: as §2
Clostridioides difficile [5] = assay: as §1, with “reduction in microbial load in feces (total vegetative cells plus spores) at 0.4” for “reduction in body weight loss at 0.4”, “day 3 after drug cessation” for “day 3”; assay type: functional, organism-based; summary of the method: as §3
Clostridioides difficile [6] = assay: Suppression of relapse of Clostridioides difficile 630 infection in cefoperazone-treated C57BL/6J mouse model of recurrent Clostridioides difficile 630 infection assessed as reduction in weight loss at 0.4 mg/ml, po for 5 days from day 4 to 9 after infection with spores and measured on day 14; assay type: functional; design: scale not given: the % may be the effect or the level left; summary of the method: as §2
Clostridioides difficile [7] = assay: (§4) Suppression of relapse of Clostridioides difficile 630 infection in cefoperazone-treated C57BL/6J mouse model of recurrent Clostridioides difficile 630 infection assessed as reduction in clinical illness at 0.4 mg/ml, po for 5 days from day 4 to 9 after infection with spores measured on day day 14; assay type: functional, organism-based; summary of the method: as §2
Clostridioides difficile [8] = assay: as §4, with “histopathological summary scores” for “clinical illness”; assay type: functional, organism-based
Clostridioides difficile [9] = assay: as §4, with “group-Bacteroidaceae level” for “clinical illness”; assay type: functional, organism-based
Summary of the method: (§5)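 Infection model: cefoperazone 0.5 mg/ml in drinking water for 5 days, 2-day washout, then 10⁵ strain 630 spores by gavage. Vancomycin 0.4 mg/mL in drinking water, days 4–9. Cecal tissue snips taken at day 14 necropsy; gut bacterial community profiled by 16S rRNA gene sequencing on Illumina MiSeq. n=6 per group.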

Clostridioides difficile [10] = assay: as §4, with “group-Proteobacteria level” for “clinical illness”; assay type: functional, organism-based; summary of the method: as §5

## O=C(Nc1ccc(Oc2ccc(Cl)cc2)c(Cl)c1)c1cc(Cl)cc(Cl)c1O
Clostridioides difficile [1]
  MIC: 0.11 µM (≈ 0.0487 µg/mL)

## O=C(Nc1ccc(Oc2ccc(Cl)cc2)c(F)c1)c1cc(Cl)cc(Cl)c1O
Clostridioides difficile [1]
  MIC: 0.135 µM (≈ 0.0576 µg/mL)

## COc1cc(Oc2ccc(Cl)cc2)ccc1NC(=O)c1cc(Cl)cc(Cl)c1O
Clostridioides difficile [1]
  MIC: 3.6 µM (≈ 1.58 µg/mL)

## O=C(Nc1ccc(Oc2ccc(Cl)cc2)c(I)c1)c1cc(Cl)cc(Cl)c1O
Clostridioides difficile [1]
  MIC: 0.6 µM (≈ 0.321 µg/mL)

## O=C(Nc1ccc(Oc2ccc(Cl)cc2)cc1I)c1cc(Cl)cc(Cl)c1O
Clostridioides difficile [1]
  MIC: 0.17 µM (≈ 0.0909 µg/mL)

## O=C(Nc1ccc(Oc2ccc(Cl)cc2)cc1Br)c1cc(Cl)cc(Cl)c1O
Clostridioides difficile [1]
  MIC: 0.18 µM (≈ 0.0878 µg/mL)

## O=C(Nc1ccc(Oc2ccc(Cl)cc2)c(Br)c1)c1cc(Cl)cc(Cl)c1O
Clostridioides difficile [1]
  MIC: 0.1 µM (≈ 0.0488 µg/mL)

## O=C(Nc1cc([N+](=O)[O-])c(Oc2ccc(Cl)cc2)c([N+](=O)[O-])c1)c1cc(Cl)cc(Cl)c1O
Clostridioides difficile [1]
  MIC: > 2 µM

## O=C(Nc1ccc(Oc2ccc(Cl)cc2)cc1)c1cc(Cl)cc(Cl)c1O
Clostridioides difficile [1]
  MIC: 1.4 µM (≈ 0.572 µg/mL)

## COc1cc(NC(=O)c2cc(Cl)cc(Cl)c2O)ccc1Oc1ccc(Cl)cc1
Clostridioides difficile [1]
  MIC: 2.6 µM (≈ 1.14 µg/mL)

## O=C(Nc1cc(I)c(Oc2ccc(Cl)cc2)c(I)c1)c1cc(Cl)cc(Cl)c1O
Clostridioides difficile [1]
  MIC: 0.075 µM (≈ 0.0495 µg/mL)

## N#Cc1cc(NC(=O)c2cc(Cl)cc(Cl)c2O)ccc1Oc1ccc(Cl)cc1
Clostridioides difficile [1]
  MIC: 0.37 µM (≈ 0.16 µg/mL)

## CN[C@H](CC(C)C)C(=O)N[C@H]1C(=O)N[C@@H](CC(N)=O)C(=O)N[C@H]2C(=O)N[C@H]3C(=O)N[C@H](C(=O)N[C@H](C(=O)O)c4cc(O)cc(O)c4-c4cc3ccc4O)[C@H](O)c3ccc(c(Cl)c3)Oc3cc2cc(c3O[C@@H]2O[C@H](CO)[C@@H](O)[C@H](O)[C@H]2O[C@H]2C[C@](C)(N)[C@H](O)[C@H](C)O2)Oc2ccc(cc2Cl)[C@H]1O [VANCOMYCIN]
Clostridioides difficile [1]
  MIC: 2.1 µM (≈ 3.04 µg/mL)
Clostridioides difficile [2]
  Activity: Active
Clostridioides difficile [3]
  Activity: Active
Clostridioides difficile [4]
  Activity: inactive
Clostridioides difficile [5]
  Activity: inactive
Clostridioides difficile [6]
  Activity: 10 - 26%
Clostridioides difficile [7]
  Activity: inactive
Clostridioides difficile [8]
  Activity: inactive
Clostridioides difficile [9]
  Activity: inactive
Clostridioides difficile [10]
  Activity: inactive
